The source made the active and inactive calls.
How the values were obtained:
[1] = test system: Mus musculus; assay: Neurotoxicity in mouse assessed as motor impairment at 100 mg/kg, ip measured for one min by rotarod test; type: toxicity, organism-based; conditions: in vivo, 1 min
In short: (§1)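 Mice trained on an accelerating rotarod, then tested at least 24 h later after ip pretreatment, on a rod turning at 10 rpm. Neurotoxicity was scored as failure to stay on the rod for one minute. Read-out is mice impaired over mice tested.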

[2] = test system: Mus musculus; assay: Anticonvulsant activity in mouse assessed as protection against maximal electroshock-induced seizures at 100 mg/kg, ip; type: functional, organism-based
In short: (§2)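 Mice dosed ip; maximal seizures induced by auricular electroshock (25 mA, 500 V, 50 Hz, 0.2 s). Endpoint: hind-limb tonic extension; animals without it scored protected. Read-out is number protected over number tested.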

[3] = test system: Mus musculus; assay: Analgesic activity in mouse assessed as decrease in time of paw licking during phase 1 at 21 mg/kg, ip measured for 5 mins by formalin test relative to control; type: functional; design: scale not given: the % may be the effect or the level left
In short: (§3)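 Formalin test in mice: 20 μL of 5% formalin injected intraplantarly into the right hind paw. Each mouse was observed alone in a glass beaker for 30 min. Time (s) spent licking or biting the injected paw was recorded at 0–5 min (acute phase) and 15–30 min (inflammatory phase).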

[4] = test system: Mus musculus; assay: Anticonvulsant activity in mouse assessed as protection against subcutaneous pentylenetetrazole-induced seizures at 100 mg/kg, ip measured for 30 mins post pentylenetetrazole challenge at 0.5 hrs after compound dosing relative to control; type: functional
[5] = test system: Mus musculus; assay: Toxicity in mouse assessed as effect on spontaneous activity at 21 mg/kg, ip measured for 30 mins by photoresistor actometer relative to control; type: organism-based; conditions: in vivo, 0.5 h
In short: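 Mice dosed ip; locomotor activity by photoresistor actometers counting light-beam interruptions. Each mouse was habituated 30 min in a cage, then crossings were counted over a 30 min session. Data are mean ± SEM and % change vs control; unpaired t test.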

[6] = Cytotoxicity against mouse CRL-2541 cells assessed as effect on cell viability at 10 to 250 uM after 24 hrs by MTT assay; type: cell-based
[7] = test system: Mus musculus; assay: Toxicity in mouse at 100 mg/kg, ip measured during maximal electroshock seizure test; type: organism-based; conditions: in vivo
[8] = test system: HepG2; assay: Cytotoxicity against human HepG2 cells assessed as effect on cell viability at 10 to 250 uM after 24 hrs by neutral red assay; type: cell-based; conditions: hepg2, 24 h
In short: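 HepG2 cells seeded at 5 × 10^4 per well, then after 24 h given medium with 10–250 μM for 24 h. Viability by neutral red staining, OD 570 nm. Results are % of control ± SEM, three independent experiments.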

[9] = test system: HepG2; assay: Cytotoxicity against human HepG2 cells assessed as effect on cell viability at 10 to 250 uM after 24 hrs by MTT assay; type: cell-based; conditions: hepg2, 24 h
In short: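 HepG2 cells grown in MEM with 10% FBS (37 °C, 5% CO2) and seeded at 1 × 10^4. After overnight culture, exposed to 10–250 μM for 24 h. MTT for 3 h, formazan dissolved, OD 570 nm. Viability is % of control ± SEM from three independent experiments.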

[10] = test system: Mus musculus; assay: Anticonvulsant activity in mouse assessed as current strength required to induce tonic hind-limb extension in 50% of the animals at 10 mg/kg, ip by maximal electroshock seizure threshold test (reference value: 6.05 to 8.13 mA); type: functional
[11] = test system: Mus musculus; assay: Anticonvulsant activity in mouse assessed as increase in electroconvulsive threshold at 10 mg/kg, ip by maximal electroshock seizure threshold test relative to control; type: functional
[12] = test system: Mus musculus; assay: Analgesic activity in mouse assessed as decrease in time of paw licking during phase 2 at 21 mg/kg, ip measured for 15 to 30 mins by formalin test relative to control; type: functional; design: scale not given: the % may be the effect or the level left; in short: as §3
[13] = test system: Mus musculus; assay: Neurotoxicity in mouse assessed as motor impairment by measuring loss of coordination at 21 mg/kg, ip measured for 60 secs by chimney test relative to control; type: toxicity, organism-based; conditions: in vivo, 1 min
In short: (§4)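 Mice dosed ip; trained, selected animals placed in a horizontal tube 25 cm long and 2.5 cm in diameter, then tube reversed so mice must climb out backward. Read-outs: escape time (s) ± SEM and % animals losing coordination versus control. Unpaired t test.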

[14] = test system: Mus musculus; assay: Neurotoxicity in mouse assessed as motor impairment by measuring time of escaping from chimney at 21 mg/kg, ip measured for 60 secs (reference value: 8.87 +/- 1.79 secs); type: toxicity, organism-based; conditions: in vivo, 1 min; in short: as §4
[15] = test system: Mus musculus; assay: Anticonvulsant activity in mouse assessed as protection against subcutaneous pentylenetetrazole-induced seizures by measuring latency time of tonic seizures at 100 mg/kg, ip measured for 30 mins post pentylenetetrazole challenge at 0.5 hrs after compound dosing (reference value: 562.8 to 614.9 secs); type: functional
[16] = test system: Mus musculus; assay: Anticonvulsant activity in mouse assessed as protection against maximal electroshock-induced seizures at 30 mg/kg, ip; type: functional, organism-based; in short: as §2
[17] = test system: Mus musculus; assay: Toxicity in mouse at 30 mg/kg, ip measured during maximal electroshock seizure test; type: organism-based; conditions: in vivo
[18] = test system: Mus musculus; assay: Neurotoxicity in mouse assessed as motor impairment at 30 mg/kg, ip measured for one min by rotarod test; type: toxicity, organism-based; conditions: in vivo, 1 min; in short: as §1
[19] = test system: Mus musculus; assay: Anticonvulsant activity in mouse assessed as protection against maximal electroshock-induced seizures at 60 mg/kg, ip; type: functional, organism-based; in short: as §2
[20] = Protection index, ratio of TD50 for neurotoxicity in ip dosed mouse by rotarod test to ED50 for anticonvulsant activity in mouse by maximal electroshock seizure test; type: toxicity, organism-based; conditions: in vivo, read-out: Ratio TD50/ED50
[21] = test system: Mus musculus; assay: Anticonvulsant activity in ip dosed mouse assessed as protection against maximal electroshock-induced seizures; type: functional
In short: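 Mice were dosed ip. Maximal seizures were induced by auricular electrodes (25 mA, 500 V, 50 Hz, 0.2 s). Absence of hind-limb tonic extension counted as protection. […] Motor impairment was scored on a 10 rpm rotarod, giving TD50 the same way.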

[22] = Neurotoxicity in ip dosed mouse assessed as motor impairment measured for one min by rotarod test; type: toxicity, organism-based; conditions: in vivo; in short: as §1

With Cc1cccc(Cl)c1OCCCCN[C@@H](C)CO the Activity [1] was “Toxic”.
With Cc1cc(C)c(OCCCN2CCC(O)CC2)c(C)c1 the Activity [2] was “Active”, the Activity [3] was 27.01% and the Activity [4] was “inactive”. The Activity [5] was 19.76%, the Activity [6] was “Non-Toxic” and the Activity [7] was “Non-Toxic”. The Activity [8] was “Non-Toxic”, the Activity [9] was “Non-Toxic” and the Activity [10] was 9.15 mA. The Activity [11] was 12.55%, the Activity [12] was 4.87% and the Activity [13] was 0%. It also gave a Time [14] of 6.5 s and a Time [15] of 275.4 s.
With Cc1ccc(Cl)c(OCCCCN[C@H](C)CO)c1 the Activity [2] was “Active”, the Activity [16] was “inactive” and the Activity [7] was “Non-Toxic”. The Activity [17] was “Non-Toxic”, the Activity [1] was “Toxic” and the Activity [18] was “Non-Toxic”.
For CC[C@@H](CO)NCCCCOc1cc(C)ccc1Cl, the Activity [2] was “Active”, the Activity [16] was “inactive” and the Activity [7] was “Non-Toxic”. For the same molecule, the Activity [17] was “Non-Toxic” and the Activity [1] was “Toxic”.
For Cc1cccc(C)c1OCCCCN[C@H]1CC[C@H](O)CC1, the Activity [19] was “inactive” and the Activity [7] was “Toxic”.
In the case of Cc1cccc(Cl)c1OCCOCCNC[C@H](O)c1ccccc1, the Activity [1] is reported as “Toxic”.
In the case of Cc1ccc(Cl)c(OCCN[C@H]2CC[C@H](O)CC2)c1, the Activity [1] is reported as “Toxic”.
In the case of Cc1ccc(Cl)c(OCCOCCN2CCC(O)CC2)c1, the Activity [2] is reported as “Active”, the Activity [16] is reported as “inactive” and the Activity [7] is reported as “Non-Toxic”. The Activity [18] was “Non-Toxic”.
In the case of CC[C@H](CO)NCCCCOc1cc(C)ccc1Cl, the Activity [2] is reported as “Active”, the Activity [7] is reported as “Non-Toxic” and the Activity [17] is reported as “Non-Toxic”. The Activity [1] was “Toxic” and the Activity [18] was “Non-Toxic”.
In the case of Cc1cccc(Cl)c1OCCCCN[C@H]1CC[C@H](O)CC1, the selectivity ratio [20] is reported as 1.22, the ED50 [21] is reported as 41.1 mg/kg and the Activity [2] is reported as “Active”. For the same molecule, the Activity [7] was “Non-Toxic” and the TD50 at 1 min [22] was 50 mg/kg.
Work on CC[C@@H](CO)NCCOc1c(C)cccc1C yielded a selectivity ratio [20] of 4.55.

— ChEMBL document CHEMBL4261484, “Design, synthesis and anticonvulsant-analgesic activity of new N-[(phenoxy)alkyl]- and N-[(phenoxy)ethoxyethyl]aminoalkanols” (Medchemcomm, 2017)
